Reference: ChEMBL document CHEMBL4359872, “Identification of potent triazolylpyridine nicotinamide phosphoribosyltransferase (NAMPT) inhibitors bearing a 1,2,3-triazole tail group” (Eur J Med Chem, 2019)
Converted amounts (≈) assume the structure as drawn. The source made the active and inactive calls. No cut-off for these calls is given here.

Assays:
SH-SY5Y [1] = assay: Cytotoxicity against human SH-SY5Y cells measured after 48 hrs by MTT assay; format: cell-based
[2] = target: Nicotinamide phosphoribosyltransferase (Mus musculus, UniProt Q99KQ4); assay: Inhibition of recombinant mouse wild-type NAMPT expressed in bacterial expression system using PRPP as substrate in presence of mouse NMNAT-3 measured for 1 hr by fluorescence assay
Outline: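 In vitro NAMPT enzymatic assay run as concentration-response curves, with IC50 derived from the curves. Mean ± SD of three independent experiments (n = 6).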

[3] = Cytotoxicity against human SH-SY5Y cells assessed as cell viability at 1 uM measured after 48 hrs by MTT assay relative to control; format: cell-based; details: read-out: Activity
[4] = Kinetic aqueous solubility of the compound in 80:20 PBS/acetonitrile solution at 200 to 500 uM by HTS assay; format: physicochemical; details: read-out: Kinetic_solubility
[5] = Permeability across apical side to basolateral side in human Caco2 cells at 30 uM after 4 hrs by HPLC analysis; format: ADME, cell-based; details: caco-2, 4 h
Outline: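 Caco-2 monolayer used to measure apical-to-basal transfer, reported as % permeability and Papp. Terbutaline served as the positive control; n = 3.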

Lymphocyte [6] = assay: Genotoxicity in human primary lymphocytes up to 1 mM in presence of S9 fraction by GreenScreen assay; format: toxicity, cell-based
[7] = Metabolic stability in human liver microsomes assessed as parent compound remaining at 50 uM […] for 60 mins by LC-ESI/MS analysis; format: ADME, Microsome; details: read-out: Stability
4T1 [8] = assay: Antitumor activity against mouse 4T1 cells implanted in BALB/c mouse assessed as reduction in tumor weight at 10 mg/kg, ip bid for 12 days; format: functional, organism-based
Outline: (§1)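 Tumour cells implanted in the mammary gland. Dosing began at day 14, once tumours were palpable, after randomization into vehicle and treated groups of 4 mice each. Compound given intraperitoneally at 10 mg/kg twice a day for 12 consecutive days. Data are means of two independent experiments.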

4T1 [9] = assay: Antitumor activity against mouse 4T1 cells implanted in Balb/c mouse mouse assessed as inhibition of tumor metastasis at 10 mg/kg, ip bid for 12 days measured post last dose by crystal violet staining based thioguanine clonogenic assay; format: functional, organism-based; outline: as §1
[10] = Metabolic stability in Wistar Han rat liver microsomes assessed as parent compound remaining at 50 uM […] for 60 mins by LC-ESI/MS analysis; format: ADME, Microsome; details: read-out: Stability
[11] = Clearance in BALB/c mouse at 10 mg/kg, iv administered as single dose measured after 24 hrs by LC-ESI/MS analysis; format: ADME, organism-based; details: in vivo
Outline: (§2)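 Mice given a single 10 mg/kg i.v. injection; serial blood sampling, then half-life, clearance and volume of distribution derived.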

[12] = Toxicity in Crl:CD Sprague-Dawley rat retina at 100 mg/kg, ip administered once daily for 5 days by hematoxylin and eosin staining based microscopic analysis; format: organism-based; details: in vivo, 120 h
[13] = Toxicity in Crl:CD Sprague-Dawley rat heart assessed as hypereosinophilia at 100 mg/kg, ip administered once daily for 5 days by hematoxylin and eosin staining based microscopic analysis; format: organism-based; details: in vivo, 120 h
4T1 [14] = assay: Antitumor activity against mouse 4T1 cells implanted in BALB/c mouse assessed as reduction in tumour volume at 10 mg/kg, ip bid for 12 days by vernier caliper method; format: functional, organism-based; outline: as §1
[15] = Volume of distribution in BALB/c mouse at 10 mg/kg, iv administered as single dose measured after 24 hrs by LC-ESI/MS analysis; format: ADME, organism-based; details: in vivo; outline: as §2
Lymphocyte [16] = assay: Genotoxicity in human primary lymphocytes assessed as induction of DNA damage up to 500 uM by GreenScreen assay; format: toxicity, cell-based
[17] = AUC in BALB/c mouse at 10 mg/kg, iv administered as single dose measured after 24 hrs by LC-ESI/MS analysis; format: ADME, organism-based; parameters: time < 24 hr, dose 10 mg/kg, route intravenous; details: in vivo; outline: as §2
[18] = Thermodynamic solubility of compound in water after 24 hrs by LC-UV based shake flask method; format: physicochemical; details: buffer
Outline: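 Thermodynamic water solubility measured by saturation shake flask, with the concentration of the saturated solution reported.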

TK6 [19] = assay: Genotoxicity in human TK6 up to 1 mM in presence of S9 fraction by GreenScreen assay; format: toxicity, cell-based
[20] = Half-life in BALB/c mouse at 10 mg/kg, iv administered as single dose measured after 24 hrs by LC-ESI/MS analysis; format: ADME, organism-based; details: in vivo; outline: as §2
[21] = Toxicity in Crl:CD Sprague-Dawley rat heart assessed as increase in cardiomyocytes cytoplasmic vacuolation at 100 mg/kg, ip administered once daily for 5 days by hematoxylin and eosin staining based microscopic analysis; format: organism-based; details: in vivo, 120 h
TK6 [22] = assay: Genotoxicity in human TK6 cells assessed as induction of DNA damage up to 500 uM by GreenScreen assay; format: toxicity, cell-based
[23] = Toxicity in Crl:CD Sprague-Dawley rat heart assessed as interstitial expansion at 100 mg/kg, ip administered once daily for 5 days by hematoxylin and eosin staining based microscopic analysis; format: organism-based; details: in vivo, 120 h
SH-SY5Y [24] = assay: Cytotoxicity against human SH-SY5Y cells assessed as cell viability at 10 uM measured after 48 hrs by MTT assay relative to control; format: functional; details: read-out: Activity
[25] = Kinetic aqueous solubility of the compound in 80:20 PBS/acetonitrile solution at 200 uM by HTS assay; format: physicochemical; details: buffer

Nicotinamide phosphoribosyltransferase, sequence (Q99KQ4 whole entry): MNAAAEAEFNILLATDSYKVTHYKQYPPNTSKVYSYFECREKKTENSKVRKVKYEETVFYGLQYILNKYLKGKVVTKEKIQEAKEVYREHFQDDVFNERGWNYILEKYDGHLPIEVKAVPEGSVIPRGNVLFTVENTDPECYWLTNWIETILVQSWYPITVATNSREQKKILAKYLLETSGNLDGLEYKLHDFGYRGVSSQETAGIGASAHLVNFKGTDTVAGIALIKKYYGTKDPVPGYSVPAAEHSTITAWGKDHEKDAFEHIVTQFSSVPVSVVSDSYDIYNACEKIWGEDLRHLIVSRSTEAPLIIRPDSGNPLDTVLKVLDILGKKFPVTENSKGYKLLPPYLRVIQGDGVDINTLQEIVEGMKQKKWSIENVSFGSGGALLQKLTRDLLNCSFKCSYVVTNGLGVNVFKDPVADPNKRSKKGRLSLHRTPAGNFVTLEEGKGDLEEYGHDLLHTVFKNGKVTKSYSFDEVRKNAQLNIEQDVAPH

| SMILES | IC50 [2] [nM] | solubility kinetic [4] [µM] | permeability [5] [%] | EC50 (SH-SY5Y [1]) [nM] | viability at 48 h, 1 µM [3] [%] | also measured |
| --- | --- | --- | --- | --- | --- | --- |
| CN(C)Cc1cn(-c2ccccc2C(=O)NCCCCCCCn2cc(-c3cccnc3)nn2)nn1 | 42.4 | 200 to 500 (≈ 97.5 to 244 µg/mL) | – | 285 | 86.6 | – |
| O=C(NCCCCCCCn1cc(-c2cccnc2)nn1)c1ccccc1-c1cccnc1 | 28.5 | – | – | 36.5 | 15.1 | – |
| CC(C)(C)NCC(O)c1cc(O)cc(O)c1 (stereo not drawn) [TERBUTALINE] | – | – | 52.7 | – | – | – |
| O=C(O)c1cccc(-c2ccccc2C(=O)NCCCCCCCn2cc(-c3cccnc3)nn2)c1 | > 500 | – | – | > 500 | 78.4 | – |
| O=C(/C=C/c1cccnc1)NCCCCC1CCN(C(=O)c2ccccc2)CC1 [DAPORINAD] | – | – | 20.5 | 2.5 | 9.7 | Activity [12]: Non-Toxic; Activity [13]: Toxic; Kinetic_solubility [25]: Soluble; Activity [21]: Toxic; Activity [23]: Non-Toxic |

Second part, led by results:

| IC50 [2] [nM] | solubility kinetic [4] [µM] | permeability [5] [%] | SMILES | EC50 (SH-SY5Y [1]) [nM] | viability at 48 h, 1 µM [3] [%] | also measured |
| --- | --- | --- | --- | --- | --- | --- |
| 20.6 | 200 to 500 (≈ 120 to 300 µg/mL) | – | CCOC(=O)C1CCN(Cc2cn(-c3ccccc3C(=O)NCCCCCCCn3cc(-c4cccnc4)nn3)nn2)CC1 | 61.5 | 14.1 | – |
| > 500 | – | – | O=C(O)c1ccc(-c2ccccc2C(=O)NCCCCCCCn2cc(-c3cccnc3)nn2)cc1 | 224 | 22.5 | – |
| 73.8 | 200 to 500 (≈ 110 to 274 µg/mL) | – | O=C(NCCCCCCCn1cc(-c2cccnc2)nn1)c1ccccc1-n1cc(CN(CCO)CCO)nn1 | > 500 | 37.8 | – |
| 3.4 | 200 to 500 (≈ 86.1 to 215 µg/mL) | 10.6 | O=C(NCCCCCCCn1cc(-c2cccnc2)nn1)c1ccccc1-n1ccnn1 | 35.4 | 10.5 | Activity (Lymphocyte [6]): Non-Toxic; remaining at 1 h, 50 µM [7]: 94%; Activity (4T1 [8]): Active; inhibition (4T1 [9]): Active; remaining at 1 h, 50 µM [10]: 70%; clearance [11]: 103 mL/min/kg; Activity [12]: Non-Toxic; Activity [13]: Non-Toxic; Activity (4T1 [14]): Active; Vd [15]: 31.3 L/kg; Activity (Lymphocyte [16]): Non-Toxic; AUC at 24 h [17]: 1620 ng·h/mL; Therm_solubility [18]: Soluble; Activity (TK6 [19]): Non-Toxic; half-life [20]: 3.51 h; Activity [21]: Non-Toxic; Activity (TK6 [22]): Non-Toxic; Activity [23]: Non-Toxic |
| 24.7 | 200 to 500 (≈ 114 to 285 µg/mL) | – | CC(C)N1CCN(Cc2cn(-c3ccccc3C(=O)NCCCCCCCn3cc(-c4cccnc4)nn3)nn2)CC1 | > 10000 | 80.2 | viability at 10 µM (SH-SY5Y [24]): 64.1% |
